Assay results published in ChEMBL document CHEMBL1135661, “Design of noncovalent inhibitors of human cathepsin L. From the 96-residue proregion to optimized tripeptides” (J Med Chem, 2002).
Peptide text beside a SMILES is read from it. * marks the point of attachment. Phenylacetyl(4-Ph) = O=C(Cc1ccc(-c2ccccc2)cc1)*

Assays:
Procathepsin L = Procathepsin L (Homo sapiens, UniProt P07711); test: Inhibitory activity against human Cathepsin L
Cathepsin K = biological target: T1, Cathepsin K (Homo sapiens, UniProt P43235); test: Specificity of Cathepsin K inhibition by the compound
T1 sequence (P43235 whole entry): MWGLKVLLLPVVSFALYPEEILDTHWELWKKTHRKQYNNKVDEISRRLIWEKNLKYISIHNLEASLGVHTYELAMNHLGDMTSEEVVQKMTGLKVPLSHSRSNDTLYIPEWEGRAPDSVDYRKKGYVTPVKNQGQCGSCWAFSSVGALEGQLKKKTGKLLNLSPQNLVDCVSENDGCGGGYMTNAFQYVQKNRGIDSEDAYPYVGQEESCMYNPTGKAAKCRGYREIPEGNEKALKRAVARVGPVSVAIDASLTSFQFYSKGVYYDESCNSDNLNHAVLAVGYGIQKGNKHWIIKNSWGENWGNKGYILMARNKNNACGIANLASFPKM
How it was run: (§1)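 Recombinant human cathepsins B and K were expressed in Pichia pastoris and stored inhibited with MMTS or HgCl2 (B at 4 °C, K at −80 °C). Both were reactivated with 2 mM DTT and E-64 titrated. Cbz-Phe-Arg-MCA was kept well below KM, at 25 °C, pH 6.0 (50 mM phosphate, 5 mM EDTA, 0.2 M NaCl, 3% DMSO). Read-out was fluorescence at 380/440 nm. Ki came from 1/vs vs [I] plots or slow-binding analysis.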

Cathepsin B = Cathepsin B (Homo sapiens, UniProt P07858); test: Specificity of Cathepsin B inhibition by the compound; how it was run: as §1

Sequence of Procathepsin L (P07711 whole entry): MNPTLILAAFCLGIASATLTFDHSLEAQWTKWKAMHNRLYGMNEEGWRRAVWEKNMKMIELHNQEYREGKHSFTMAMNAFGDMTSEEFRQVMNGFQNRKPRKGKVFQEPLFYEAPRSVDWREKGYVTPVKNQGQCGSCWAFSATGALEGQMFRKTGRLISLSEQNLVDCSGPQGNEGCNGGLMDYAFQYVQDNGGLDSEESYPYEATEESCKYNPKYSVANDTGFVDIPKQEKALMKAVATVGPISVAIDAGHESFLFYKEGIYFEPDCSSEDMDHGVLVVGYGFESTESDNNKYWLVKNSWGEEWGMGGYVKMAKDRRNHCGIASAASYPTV

Row | SMILES | Ki (Procathepsin L) [nM] | Ki (Cathepsin K) [nM] | Ki (Cathepsin B) [nM]
1 | N=C(N)NCCC[C@H](NC(=O)[C@H](CCCN=C(N)N)NC(=O)[C@H](CS)NC(=O)Cc1ccc(-c2ccccc2)cc1)C(=O)NCCc1ccccc1 | 3900 | – | –
2 | N=C(N)NCCC[C@@H](NC(=O)[C@H](CO)NC(=O)Cc1ccc(-c2ccccc2)cc1)C(=O)N[C@@H](Cc1ccccc1)C(=O)N[C@@H](Cc1ccccc1)C(N)=O | 74000 | – | –
3 | CSC[C@H](NC(=O)Cc1ccc(-c2ccccc2)cc1)C(=O)NCC(=O)N[C@@H](Cc1ccccc1)C(=O)N[C@@H](Cc1ccccc1)C(N)=O ({Phenylacetyl(4-Ph)}-C(Me)GFF-NH2) | 930 | – | –
4 | N=C(N)NCCC[C@@H](NC(=O)[C@H](CS)NC(=O)Cc1ccc(-c2ccccc2)cc1)C(=O)N[C@@H](Cc1ccccc1)C(=O)N[C@@H](Cc1ccccc1)C(N)=O (stereo in doubt; 4) | 170 | – | –
5 | CSC[C@@H](NC(=O)Cc1ccc(-c2ccccc2)cc1)C(=O)N[C@@H](CCCN=C(N)N)C(=O)N[C@@H](CC(C)C)C(=O)NCCc1ccccc1 | 270 | – | –
6 | CSCC[C@H](NC(C)=O)C(=O)N[C@@H](CC(N)=O)C(=O)NCC(=O)N[C@@H](Cc1ccccc1)C(=O)N[C@@H](CCC(N)=O)C(N)=O (Ac-MNGFQ-NH2) | > 100000 | – | –
7 | N=C(N)NCCC[C@H](NC(=O)[C@H](CS)NC(=O)Cc1ccc(-c2ccccc2)cc1)C(=O)N[C@@H](Cc1c[nH]c2ccccc12)C(=O)NCCc1ccccc1 | 67 | 1000 | 560
8 | N=C(N)NCCC[C@H](NC(=O)[C@H](CS)NC(=O)Cc1ccc(-c2ccccc2)cc1)C(=O)N[C@@H](CC1CCCCC1)C(=O)NCCc1ccccc1 | 160 | – | –
9 | CSCC[C@H](NC(=O)[C@H](CCCN=C(N)N)NC(=O)[C@@H](CSC)NC(=O)Cc1ccc(-c2ccccc2)cc1)C(=O)NCCc1ccccc1 | 240 | – | –
10 | NC(=O)C[C@H](NC(=O)Cc1ccc(-c2ccccc2)cc1)C(=O)N[C@H](CCCN=C(N)N)C(=O)N[C@@H](Cc1ccccc1)C(=O)NC(Cc1ccccc1)C(N)=O (some centres not stated) | 38000 | – | –
11 | N=C(N)NCCC[C@H](NC(=O)[C@H](CS)NC(=O)Cc1ccc(-c2ccccc2)cc1)C(=O)N[C@@H](Cc1ccc(O)cc1)C(=O)NCCc1ccccc1 | – | 2900 | 15000
12 | N=C(N)NCCC[C@H](NC(=O)[C@H](CS)NC(=O)Cc1ccc(-c2ccccc2)cc1)C(=O)N[C@@H](Cc1ccc2ccccc2c1)C(=O)NCCc1ccccc1 | 160 | – | –
13 | CC[C@H](NC(=O)[C@H](CCCN=C(N)N)NC(=O)[C@H](CS)NC(=O)Cc1ccc(-c2ccccc2)cc1)C(=O)NCCc1ccccc1 | 210 | – | –
14 | N=C(N)NCCC[C@H](NC(=O)[C@H](CS)NC(=O)Cc1ccc(-c2ccccc2)cc1)C(=O)N[C@@H](Cc1ccc(-c2ccccc2)cc1)C(=O)NCCc1ccccc1 | 270 | – | –
